Results pooled from the literature.
Lines come from different studies, so protocols differ.
SLC6A4: Sodium-dependent serotonin transporter (SLC6A4, Homo sapiens, UniProt P31645)
rep main protease: Replicase polyprotein 1ab, main protease (rep, Porcine epidemic diarrhea virus, UniProt P0C6Y4)

| Compound | target | read-out | mode | method | concentration | quantity | value |
| --- | --- | --- | --- | --- | --- | --- | --- |
| COc1cc(CNC(=O)c2ccccc2SC)cc(Br)c1OC | Replicase polyprotein 1ab, papain-like protease (rep, Porcine epidemic diarrhea virus, UniProt P0C6Y4) | enzyme activity | inhibitor | FRET | 10 µM | inhibition | 18.8% |
| CNC(=O)[C@@]12C[C@@H]1[C@@H](n1cnc3c(NCc4cccc(Cl)c4)nc(C#Cc4ccc(Cl)s4)nc31)[C@H](O)[C@@H]2O | SLC6A4 | ligand displacement |  | radioligand | 10 µM | inhibition | 10% |
| COc1cc(CNC(=O)c2ccc3ccccc3n2)cc(Br)c1OC | rep main protease | enzyme activity | inhibitor | FRET | 10 µM | inhibition | 85.2% |
| CCOC(=O)[C@@]12C[C@@H]1[C@@H](n1cnc3c(NCCO)nc(C#Cc4ccc(Cl)s4)nc31)[C@H](O)[C@@H]2O | SLC6A4 | ligand displacement |  | radioligand | 10 µM | inhibition | -8% |
| Cc1cc(O)c(-c2ccc([C@@H](C)CN(C)C)cc2)c2c1[nH]c(=O)c1sccc12 | SRSF protein kinase 2 (SRPK2, Homo sapiens, UniProt P78362) | enzyme activity | inhibitor |  | 0.1 µM | inhibition | -3.6% |
| CSc1nc(NCCC2CC2)c2ncn([C@H]3[C@H](O)[C@H](O)[C@@H]4C[C@@H]43)c2n1 | SLC6A4 | ligand displacement |  | radioligand | 10 µM | inhibition | 17% |
| CCCCC(=O)Nc1ccc(-c2ccc3ncn(CCC)c(=O)c3c2)cn1 | Mitogen-activated protein kinase kinase kinase 20 (MAP3K20, Homo sapiens, UniProt Q9NYL2) | binding |  | competition with immobilised ligand | 0.5 µM | remaining binding | 54% |
| COc1cc(CNC(=O)c2ccccc2C)cc(Br)c1OC | rep main protease | enzyme activity | inhibitor | FRET | 10 µM | inhibition | 92.8% |
| C1=C/COCc2cc(ccc2OCCN2CCCC2)Nc2nccc(n2)-c2cccc(c2)COC/1 | Calcium/calmodulin-dependent protein kinase type 1D (CAMK1D, Homo sapiens, UniProt Q8IU85) | binding |  |  | 0.1 µM | remaining binding | 63% |
